Source: PubChem (several laboratories)
HIV Rev-RRE inh: inhibitors of HIV-1 Rev-RRE RNA interaction. 97,000 compounds, 0.79% hits. Rev peptide-RRE RNA binding, FRET. inhibition, % at 8 µM;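 active means inhibition above the screen-wide mean plus 3 SD, cut at about 35% in these data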;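 further: 0% = median DMSO wells and 100% = median Neomycin B control wells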
Target sequence (P05866 whole entry, looked up): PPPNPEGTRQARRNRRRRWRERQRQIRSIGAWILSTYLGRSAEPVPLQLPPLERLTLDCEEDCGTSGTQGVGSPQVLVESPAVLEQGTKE
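Test system – labelled RRE RNA duplex and labelled Rev peptide · Signal – fluorescein-to-Cy5 FRET, 480 nm excitation · Evaluation – % inhibition of FRET ratio versus controls · Benchmarks – DMSO low control, neomycin B high control · Incubation – 5 min RNA-compound premix plus 15 min binding step, 25 °C · Medium – HEPES pH 7.5 salt buffer with EDTA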
cytoskel mod: modifiers of cytoskeleton assembly; HUVEC TNFa F-actin phalloidin imaging, high content; inhibition, % at 2 µM; 91,000 compounds, 0.18% hits;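 active means inhibition above the batch mean plus 3 SD and confirmed as a hit by visual image inspection, cut at about 30% in these data, passing the limit was not always enough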
PLK1 inh: inhibitors of human PLK1 kinase. recombinant PLK1 kinase, TR-FRET peptide phosphorylation. inhibition, % at 10 µM. 97,000 compounds, 0.53% hits;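 active means inhibition of 50% or more in the single-concentration screen; inactive means inhibition below 50%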;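 further: 0% = DMSO max control and 100% = H-89 dihydrochloride min control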
FAK blocker: FAK (human) kinase inhibition; biochemical FAK kinase activity assay; inhibition, %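 (tested at 7 µM)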; 97,000 compounds, 0.84% hits; AID 727;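 further: 0% = DMSO and 100% = reference compound high control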
Plk1 PBD FP: inhibitors of human Plk1 polo box domain binding; P53350; Plk1 PBD phosphopeptide binding, fluorescence polarization; inhibition, %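 (tested at about 20 µM)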; 97,000 compounds, 0.13% hits; AID 693; in the data active means inhibition above about 34%, passing the limit was not always enough
E-sel TNF inh: blocks E-selectin expression induced by TNF alpha. HUVEC TNFa-induced E-selectin immunofluorescence, high content. inhibition, % at 2 µM. 120,000 compounds, 0.71% hits. AID 1246;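 active means inhibition above the batch mean plus 3 SD, and confirmed as a hit on visual image review, cut at about 43% in these data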;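 further: 0% = TNF-stimulated DMSO wells and 100% = unstimulated control wells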
FAK inh conf: FAK (human) inhibition confirmed | shares compounds with FAK blocker | FAK kinase biochemical inhibition assay | inhibition, % at 7 µM | 750 compounds, 28% hits
Starred values were filed as active, the others as inactive; [ ] = dose if it differs, or a comment. In the library only some 2.2% were active in any assay of this set; here they are far more common. Unless noted, no stated cut-off is given here; in the data, active means inhibition above about 19%; inactive means the rest.

How did CCOc1c(Br)cc(C2NS(=O)(=O)N=C3CCCCCN32)cc1OC (stereo unspecified) do in these assays?
HIV Rev-RRE inh: 1.1; cytoskel mod: 23.3; PLK1 inh: -16.0; FAK blocker: 47.2*; Plk1 PBD FP: -7.7; E-sel TNF inh: 12.7; FAK inh conf: -0.2

What do the screens show for `CCC(=O)Nc1ccc(S(=O)(=O)Nc2cc(C)on2)cc1`?
HIV Rev-RRE inh: 12.5; cytoskel mod: 3.7; PLK1 inh: -3.7; FAK blocker: 33.6*; Plk1 PBD FP: 5.6; E-sel TNF inh: -15.4; FAK inh conf: 0.1

Results for O=C(Nc1ccc([N+](=O)[O-])cn1)C1CC2CCC1C2 (stereo unspecified) ?
E-sel TNF inh: 1.7

Results for Cc1ccc(OCC(=O)NN=C2c3ccccc3-c3ccccc32)cc1 ?
HIV Rev-RRE inh: 0.0; cytoskel mod: -25.9; PLK1 inh: -17.3; FAK blocker: 1.1; Plk1 PBD FP: 6.9; E-sel TNF inh: -45.2

What do the screens show for `O=C1c2ccccc2-c2onc3ccc(NCCCn4ccnc4)c1c23`?
HIV Rev-RRE inh: 137.4*[fluorescence artefact?]; cytoskel mod: -9.3; PLK1 inh: 67.9*; FAK blocker: 35.7*; Plk1 PBD FP: 34.8; E-sel TNF inh: -41.2; FAK inh conf: 27.2*

Results for Cc1ccc(C(=O)c2c(C)oc3c2C(=O)C(=O)c2ccccc2-3)cc1 ?
HIV Rev-RRE inh: 9.7; cytoskel mod: 15.6; PLK1 inh: -11.2; FAK blocker: 21.4*; Plk1 PBD FP: -2.9; E-sel TNF inh: 14.3; FAK inh conf: 13.7

How did CCCN(CCC)C(=O)CSc1nc2n[nH]c(C)c2c(=N)n1-c1ccc(OC)cc1 do in these assays?
HIV Rev-RRE inh: 4.1; cytoskel mod: 17.5; PLK1 inh: 9.8; FAK blocker: 21.8*; Plk1 PBD FP: 4.1; E-sel TNF inh: -11.2; FAK inh conf: 2.9

What do the screens show for `COc1ccc(/C=N/NC(=O)Nc2cccc3nsnc23)c(OC)c1`?
HIV Rev-RRE inh: -0.5; cytoskel mod: 0.8; PLK1 inh: -23.1; FAK blocker: 25.6*; Plk1 PBD FP: -20.6; FAK inh conf: 3.0

How did c1ccc(Nc2ccc(-n3ccnc3)nn2)cc1 do in these assays?
E-sel TNF inh: 14.7

How did c1ccc(-c2csc3ncnc(N4CCc5ccccc5C4)c23)cc1 do in these assays?
E-sel TNF inh: -3.9

What do the screens show for `O=C(CSc1nnnn1-c1ccc2c(c1)OCCO2)Nc1nc2c(s1)CCCC2`?
HIV Rev-RRE inh: 12.6; cytoskel mod: -6.8; PLK1 inh: -12.8; FAK blocker: 29.1*; Plk1 PBD FP: 16.0; E-sel TNF inh: 9.8; FAK inh conf: 9.2

What do the screens show for `Cc1c(Cl)cccc1N=Cc1ccc([N+](=O)[O-])s1`?
HIV Rev-RRE inh: 9.5; cytoskel mod: -27.5; PLK1 inh: -3.6; FAK blocker: 25.1*; Plk1 PBD FP: -29.0; E-sel TNF inh: -33.1; FAK inh conf: -0.7

How did N#CCC(=O)Nc1ccc(C(=O)NCc2ccccn2)cc1 do in these assays?
E-sel TNF inh: -33.6

How did CC(=O)Nc1ccc2[nH]c3ccccc3c2c1 do in these assays?
HIV Rev-RRE inh: 5.2; cytoskel mod: -51.7; PLK1 inh: -10.5; FAK blocker: 2.8; Plk1 PBD FP: 17.1; E-sel TNF inh: 9.3

How did Nc1nnnn1/N=C/c1ccccc1OCc1ccc(Cl)cc1Cl do in these assays?
HIV Rev-RRE inh: 7.7; cytoskel mod: 3.8; PLK1 inh: -6.4; FAK blocker: 29.2*; Plk1 PBD FP: -7.3; FAK inh conf: 3.5

Results for CC(C)(C)c1nc(SCC(=O)Nc2ccc(N3CCOCC3)cc2)c2ccccc2n1 ?
HIV Rev-RRE inh: 10.6; cytoskel mod: -9.4; PLK1 inh: -2.4; FAK blocker: 31.9*; Plk1 PBD FP: -12.8; E-sel TNF inh: 1.4; FAK inh conf: 15.0

Results for O=C(Nc1nccs1)c1cccc(N2C(=O)C3C4C=CC(C4)C3C2=O)c1 (stereo unspecified) ?
E-sel TNF inh: 9.7
